Source: publication PMC6811699 (Stem Cells Translational Medicine, 2019)

What was measured:
[1] = tested on: induced sensory neuron cells (iSNs); experiment: Resazurin reduction cell viability assay; type: cell-based; details: Homo sapiens, 48 h, read-out: Detected cell viability IC50
In short: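 iSNs were specified and matured, reseeded into 96‑well plates, and dosed 24 hours later. Compounds were given as four 10‑fold dilutions, 0.01–10 μM final, with 0.1% DMSO final, in quadruplicate wells, for 48 hours. Medium was then replaced with 10 μg/ml resazurin in snMat medium for 2 hours at 37°C, 5% CO₂. Fluorescence was read at 544/590 nm. There were three biological replicates, reported as mean ± SEM, and IC50 came from the dose–response.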

[2] = tested on: induced sensory neuron cells (iSNs); experiment: High-content imaging, neurite length analysis; type: cell-based, human; details: 48 hours, 0.01–10 μM, treated 24 hours after seeding
In short: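 iSNs from blood-derived neural precursors, specified (DAPT, SU5402, CHIR99021) then matured (BDNF, GDNF, NGF, NT-3, ascorbic acid, forskolin), reseeded to 96-well plates; dosed 24 h later, 10-fold dilutions, 0.01–10 μM, 0.1% DMSO final, quadruplicate wells, 48 h.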

[3] = read-out: Reported neurite length IC50; literature values; cited from earlier work
patients = details: cited from earlier work
iSNs = experiment: Calcium imaging; type: cell-based, human; details: iSNs from adult nonmobilized PB, 30 μM α,β-meATP
In short: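 Mature iSNs were loaded with Fluo‑4‑AM for 1 hour at room temperature, then de‑esterified for 45 minutes. They were washed and kept in Hanks' balanced salt solution with 25 mM HEPES and 5.5 mM glucose. Agonists diluted in this buffer were applied at final 30 μM α,β‑meATP or 1 μM capsaicin to day‑7 iSNs in 96‑well plates. Peak calcium flux was recorded by epifluorescence microscopy with a xenon arc lamp.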

Structure (SMILES): CC(C)C[C@H](NC(=O)[C@H](Cc1ccccc1)NC(=O)c1cnccn1)B(O)O [Bortezomib]
- IC50 [1]: 1000 nM
- effect on neurite length / neurite degeneration [2]: neurite degeneration only at the highest tested concentrations
- IC50 [3]: > 100000 nM
- NP incidence (patients): 20–30%
- Neurotoxic dose in patients (patients): 30 mg/m^2

Structure (SMILES): N.N.[Cl][Pt][Cl] [Cisplatin]
- effect on neurite length / neurite degeneration [2]: reduced neurite length in the absence of cytotoxicity
- IC50 [3]: > 100000 nM
- NP incidence (patients): 70–100%

Structure (SMILES): COc1cc([C@@H]2c3cc4c(cc3[C@@H](O[C@@H]3O[C@@H]5CO[C@@H](C)O[C@H]5[C@H](O)[C@H]3O)[C@H]3COC(=O)[C@H]23)OCO4)cc(OC)c1O [Etoposide]
- effect on neurite length / neurite degeneration [2]: reduced neurite length in the absence of cytotoxicity
- IC50 [3]: 360 nM

Structure (SMILES): CC(=O)O[C@H]1C(=O)[C@@]2(C)[C@H]([C@H](OC(=O)c3ccccc3)[C@]3(O)C[C@H](OC(=O)[C@H](O)[C@@H](NC(=O)c4ccccc4)c4ccccc4)C(C)=C1C3(C)C)[C@]1(OC(C)=O)CO[C@@H]1C[C@@H]2O [Taxol, Paclitaxel]
- IC50 [1]: 7400 nM
- effect on neurite length / neurite degeneration [2]: reduced neurite length in the absence of cytotoxicity
- IC50 [3]: 5.6 to 10 nM

Structure (SMILES): CC[C@]1(O)C[C@H]2CN(CCc3c([nH]c4ccccc34)[C@@](C(=O)OC)(c3cc4c(cc3OC)N(C=O)[C@H]3[C@@](O)(C(=O)OC)[C@H](OC(C)=O)[C@]5(CC)C=CCN6CC[C@]43[C@@H]65)C2)C1 [Vincristine]
- IC50 [1]: 600 nM
- effect on neurite length / neurite degeneration [2]: reduced neurite length in the absence of cytotoxicity
- NP incidence (patients): Up to 20%
- Neurotoxic dose in patients (patients): 5–15 mg/m^2

Structure (SMILES): Nc1ncnc2c1ncn2[C@@H]1O[C@H](COP(=O)(O)CP(=O)(O)OP(=O)(O)O)[C@@H](O)[C@H]1O [α,β‐meATP, α,β‐methylene‐ATP]
- cytosolic calcium response (iSNs): robust elevation of cytosolic calcium
